According to ChEMBL document CHEMBL3414424, “Fluoroalkane thioheterocyclic derivatives and their antitumor activity” (Eur J Med Chem, 2015):
Activity calls are given as the source filed them. The rule behind the calls is not given here.

Columns and labels:
[1] = Cytotoxicity against human SH-SY5Y cells after 48 hrs by MTT assay; type: functional, cell-based
Summary of the method: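 SH-SY5Y, after overnight growth, were exposed continuously to compounds for 48 h in DMEM with 10% FBS. Then PBS washes, 4 h with 0.5 mg/ml MTT in serum-free DMEM, DMSO solubilization of formazan, and OD at 570 nm.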

[2] = tested on: HepG2; test: Cytotoxicity against human HepG2 cells after 48 hrs by MTT assay; type: functional, cell-based; settings: HepG2, 48 h
Summary of the method: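 HepG2 kept in MEM with 10% FBS and 1% penicillin/streptomycin at 37 °C, 5% CO2. After overnight growth, cells were exposed continuously to compounds for 48 h in MEM with 10% FBS. They were then PBS-washed and given 0.5 mg/ml MTT in serum-free DMEM for 4 h. Formazan was dissolved in DMSO and read at 570 nm.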

[3] = tested on: MCF7; test: Cytotoxicity against human MCF7 cells after 48 hrs by MTT assay; type: functional, cell-based; settings: MCF7, 48 h
Summary of the method: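 MCF-7 cells were grown overnight, then treated continuously for 48 h with compounds in DMEM containing 10% FBS. After two PBS washes, cells got 0.5 mg/ml MTT in serum-free DMEM for 4 h. Formazan was solubilized in DMSO and OD read at 570 nm.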

[4] = Cytotoxicity against human SH-SY5Y cells at 1 uM after 48 hrs by MTT assay; type: functional
Summary of the method: (§1)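 SH-SY5Y cells were grown overnight and treated for 48 h at the stated concentration in DMEM/10% FBS, as part of a dose-response series. After PBS washes, cells were incubated 4 h with 0.5 mg/ml MTT in serum-free DMEM. Formazan was dissolved in DMSO and read at 570 nm to give inhibition rate.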

[5] = tested on: HepG2; test: Cytotoxicity against human HepG2 cells at 1 uM after 48 hrs by MTT assay; type: functional, cell-based
Summary of the method: (§2)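 After overnight plating, HepG2 cells (maintained in MEM/10% FBS/1% pen-strep, 37 °C, 5% CO2) were treated at a fixed compound concentration for 48 h in MEM plus 10% FBS. MTT was 0.5 mg/ml in serum-free DMEM for 4 h after PBS washes, with formazan taken up in DMSO. Absorbance at 570 nm gave percent proliferation inhibition, part of a dose-response series.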

[6] = tested on: MCF7; test: Cytotoxicity against human MCF7 cells at 1 uM after 48 hrs by MTT assay; type: functional, cell-based
Summary of the method: (§3)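 Percent proliferation inhibition of MCF-7 at a single concentration, taken from a dose-response series. Cells were plated overnight, then compound-treated for 48 h in DMEM + 10% FBS. They were washed with PBS and incubated 4 h with 0.5 mg/ml MTT in serum-free DMEM. Formazan was dissolved in DMSO and read at 570 nm.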

[7] = Cytotoxicity against human SH-SY5Y cells at 5 uM after 48 hrs by MTT assay; type: functional; summary of the method: as §1
[8] = tested on: HepG2; test: Cytotoxicity against human HepG2 cells at 5 uM after 48 hrs by MTT assay; type: functional; settings: HepG2, 48 h; summary of the method: as §2
[9] = tested on: MCF7; test: Cytotoxicity against human MCF7 cells at 5 uM after 48 hrs by MTT assay; type: functional; settings: MCF7, 48 h; summary of the method: as §3
[10] = tested on: SH-SY5Y; test: Cytotoxicity against human SH-SY5Y cells at 10 uM after 48 hrs by MTT assay; type: functional, cell-based; summary of the method: as §1
[11] = tested on: HepG2; test: Cytotoxicity against human HepG2 cells at 10 uM after 48 hrs by MTT assay; type: functional, cell-based; summary of the method: as §2
[12] = tested on: MCF7; test: Cytotoxicity against human MCF7 cells at 10 uM after 48 hrs by MTT assay; type: functional, cell-based; summary of the method: as §3

| Compound | IC50 [1] [µM] | IC50 [2] [µM] | IC50 [3] [µM] | also measured |
| --- | --- | --- | --- | --- |
| Cn1c(SCCC(F)=C(F)F)nc(-c2ccncc2)cc1=O | > 120 | > 120 | > 120 |  |
| N#CC(C#N)Cc1nccs1 | > 120 | > 120 | > 120 |  |
| [O-][S+](CCC(F)=C(F)F)c1nc2ccccc2s1 (stereo unspecified) | 7 | 4.7 | 8.6 |  |
| c1ccc2sc(SNC3CCCCC3)nc2c1 | > 120 | 55 | 89.2 |  |
| O=S(=O)(CCC(F)(Cl)C(F)(F)Cl)c1nc2ccc(Cl)cc2s1 (stereo unspecified) | 6 | 6.1 | 8.4 |  |
| CC(C)(c1nccs1)C(C#N)C#N | > 120 | > 120 | > 120 |  |
| N#CC(C#N)(CCC(F)=C(F)F)Cc1nccs1 | > 120 | > 120 | > 120 |  |
| [O-][S+](CCC(F)=C(F)F)c1nc2ccccc2[nH]1 (stereo unspecified) | > 120 | > 120 | > 120 |  |
| c1ccc2sc(SN(C3CCCCC3)C3CCCCC3)nc2c1 | 69.1 | > 120 | > 120 |  |
| CC(=C(C#N)C#N)c1nccs1 | 68.8 | 105 | 110 |  |
| O=S(=O)(CCC(F)=C(F)F)c1nc2ccccc2s1 | 2.64 | 3.71 | 7.2 | inhibition at 1 µM [4]: 50%; inhibition [5]: inactive; inhibition [6]: inactive |
| FC(F)=C(F)CCSc1nc2ccccc2[nH]1 | > 120 | > 120 | > 120 |  |
| [O-][S+](CCC(F)=C(F)F)c1nc2ccccc2o1 (stereo unspecified) | 0.4 | 5.6 | 4.5 | inhibition at 5 µM [7]: 60%; inhibition at 5 µM [8]: 60%; inhibition at 5 µM [9]: 20% |
| FC(F)(Cl)C(F)(Cl)CCSc1nc2ccccc2s1 (stereo unspecified) | > 120 | > 120 | > 120 |  |
| c1ccc2sc(SSc3nc4ccccc4s3)nc2c1 [BENZOTHIAZYL DISULFIDE] | > 120 | > 120 | > 120 |  |
| FC(F)=C(F)CCSc1nccs1 | > 120 | > 120 | > 120 |  |
| CC(=O)O[C@H]1C(=O)[C@@]2(C)[C@H]([C@H](OC(=O)c3ccccc3)[C@]3(O)C[C@H](OC(=O)[C@H](O)[C@@H](NC(=O)c4ccccc4)c4ccccc4)C(C)=C1C3(C)C)[C@]1(OC(C)=O)CO[C@@H]1C[C@@H]2O [PACLITAXEL] |  | 0.045 | 0.032 |  |
| FC(F)=C(F)CCSc1nnc(S)s1 | > 120 | > 120 | > 120 |  |
| FC(F)=C(F)CCSc1ncc(Cl)s1 | > 120 | > 120 | > 120 |  |
| CC(c1nccs1)C(C#N)C#N (stereo unspecified) | > 120 | > 120 | > 120 |  |

| Compound | IC50 [1] [µM] | IC50 [2] [µM] | IC50 [3] [µM] | also measured |
| --- | --- | --- | --- | --- |
| [O-][S+](CCC(F)(Cl)C(F)(F)Cl)c1nc2ccc(Cl)cc2s1 (stereo unspecified) | 2.1 | 6.9 | 12.2 | inhibition at 1 µM [4]: 50%; inhibition [5]: inactive; inhibition [6]: inactive |
| FC(F)=C(F)CCSc1nc2ccccc2s1 | > 120 | > 120 | > 120 |  |
| O=S(=O)(CCC(F)=C(F)F)c1nccs1 | > 120 | > 120 | > 120 |  |
| FC(F)=C(F)CCSc1nc2ccc(OC(F)F)cc2[nH]1 | > 120 | > 120 | > 120 |  |
| FC(F)=C(F)CCSc1nc2ccccc2o1 | > 120 | > 120 | > 120 |  |
| COc1ccc2c(c1OC)C(=O)O[C@@H]2[C@H]1c2c(cc3c(c2OC)OCO3)CCN1C [NOSCAPINE] | 80.3 |  |  |  |
| CC(c1nccs1)C(C#N)(C#N)CCC(F)=C(F)F (stereo unspecified) | > 120 | > 120 | > 120 |  |
| O=S(=O)(CCC(F)=C(F)F)c1nc2ccc(OC(F)F)cc2[nH]1 | > 120 | > 120 | > 120 |  |
| O=S(=O)(CCC(F)=C(F)F)c1ccccn1 | > 120 | > 120 | > 120 |  |
| N#CC(C#N)=Cc1nccs1 | > 120 | > 120 | > 120 |  |
| [O-][S+](CCC(F)=C(F)F)c1nccs1 (stereo unspecified) | > 120 | > 120 | > 120 |  |
| [O-][S+](CCC(F)(Cl)C(F)(F)Cl)c1nc2ccccc2s1 (stereo unspecified) | 41.5 | 13.5 | 17.1 | Activity [10]: Active; Activity [11]: Active; Activity [12]: Active |
| [O-][S+](CCC(F)=C(F)F)c1ncc(-c2ccncc2)s1 (stereo unspecified) | > 120 | > 120 | > 120 |  |
| FC(F)=C(F)CCSc1ccccn1 | > 120 | > 120 | > 120 |  |
| O=S(=O)(CCC(F)=C(F)F)c1ncc(-c2ccncc2)s1 | > 120 | > 120 | > 120 |  |
| FC(F)=C(F)CCSc1ncc(-c2ccncc2)s1 | > 120 | > 120 | > 120 |  |
| FC(F)(Cl)C(F)(Cl)CCSc1nc2ccc(Cl)cc2s1 (stereo unspecified) | > 120 | > 120 | > 120 |  |
| O=S(=O)(CCC(F)(Cl)C(F)(F)Cl)c1nc2ccccc2s1 (stereo unspecified) | 4.5 | 4.5 | 10.1 |  |
| O=S(=O)(CCC(F)=C(F)F)c1nc2ccccc2[nH]1 | > 120 | > 120 | > 120 |  |
